From ChEMBL document CHEMBL5724801, “EUbOPEN Chemogenomics Library - Multiplex” (2024)
Several values for one entry are separate records, joined by “and”; a condition that tells them apart may be missing. Equal entries are not always repeated.

System: U2OS
Assay: Multiplex assay against U2OS
Format: toxicity, cell-based
Conditions: human, 12 h, 1 µM, compound concentration 1 uM
Method in brief: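 Imaging took place on a CQ1 microscope at 37°C and 5% CO2 once compound had been added to live cells stained at seeding with Hoechst33342, BioTracker Green Microtubule Cytoskeleton Dye, MitoTracker Red and Annexin V Alexa Fluor 680. CellPathfinder machine-learning gating classed cells as Hoechst high-intensity objects or normal cells, classed normal cells as having healthy, pyknosed or fragmented nuclei, and classed pyknosed cells as mitotic or apoptotic. Tubulin, mitochondrial-mass and membrane-permeability phenotypes are per cents of the healthy-nucleus cells.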

| SMILES | Population Apoptotic (%) | Population Fragmented Nuclei (%) | Population Healthy Nuclei (%) | Population Hoechst High Intensity Objects (%) | Population Membrane Permeable-Phenotype (%) | Population Mitochondria Different-Phenotype (%) | Population Mitotic Cells (%) | Population Normal (%) | Population Pyknosed Nuclei (%) | Population Tubulin-Different-Phenotype (%) |
| --- | --- | --- | --- | --- | --- | --- | --- | --- | --- | --- |
| CNC[C@H](O)c1ccc(O)c(O)c1 [EPINEPHRINE] | 88% and 80% | 35% and 17% | 56% and 77% | 2% and 0% | 5% and 7% | 1% and 2% | 11% and 20% | 97% and 100% | 7% and 5% | 2% and 4% |
| CC(C)(C)c1ccc(S(=O)(=O)Nc2ccc(Cl)cc2C(=O)c2cc[n+]([O-])cc2)cc1 [VERCIRNON] | 77% and 100% | 28% and 15% | 61% and 79% | 1% and 0% | 8% | 5% and 4% | 22% and 0% | 98% and 99% | 10% and 5% | 4% and 3% |

Same assay, conditions: human, 12 h, 1 µM, compound concentration 1 uM

| SMILES | Total Cell Count |
| --- | --- |
| CNC[C@H](O)c1ccc(O)c(O)c1 [EPINEPHRINE] | 229 and 92 |
| CC(C)(C)c1ccc(S(=O)(=O)Nc2ccc(Cl)cc2C(=O)c2cc[n+]([O-])cc2)cc1 [VERCIRNON] | 307 and 156 |

Same assay, conditions: human, 12 h, 10 µM, compound concentration 10 uM

| SMILES | Population Apoptotic (%) | Population Fragmented Nuclei (%) | Population Healthy Nuclei (%) | Population Hoechst High Intensity Objects (%) | Population Membrane Permeable-Phenotype (%) | Population Mitochondria Different-Phenotype (%) | Population Mitotic Cells (%) | Population Normal (%) | Population Pyknosed Nuclei (%) | Population Tubulin-Different-Phenotype (%) |
| --- | --- | --- | --- | --- | --- | --- | --- | --- | --- | --- |
| CNC[C@H](O)c1ccc(O)c(O)c1 [EPINEPHRINE] | 92% and 86% | 41% and 33% | 45% and 50% | 6% and 9% | 7% and 6% | 1% and 2% | 8% and 13% | 93% and 90% | 13% and 15% | 4% and 6% |
| CC(C)(C)c1ccc(S(=O)(=O)Nc2ccc(Cl)cc2C(=O)c2cc[n+]([O-])cc2)cc1 [VERCIRNON] | 77% and 50% | 24% and 21% | 68% and 77% | 1% and 0% | – | 2% | 22% and 50% | 98% and 99% | 6% and 1% | – |

Same assay, conditions: human, 12 h, 10 µM, compound concentration 10 uM

| SMILES | Total Cell Count |
| --- | --- |
| CNC[C@H](O)c1ccc(O)c(O)c1 [EPINEPHRINE] | 199 and 105 |
| CC(C)(C)c1ccc(S(=O)(=O)Nc2ccc(Cl)cc2C(=O)c2cc[n+]([O-])cc2)cc1 [VERCIRNON] | 266 and 123 |

Same assay, conditions: human, 24 h, 1 µM, compound concentration 1 uM

| SMILES | Population Apoptotic (%) | Population Fragmented Nuclei (%) | Population Healthy Nuclei (%) | Population Hoechst High Intensity Objects (%) | Population Membrane Permeable-Phenotype (%) | Population Mitochondria Different-Phenotype (%) | Population Mitotic Cells (%) | Population Normal (%) | Population Pyknosed Nuclei (%) | Population Tubulin-Different-Phenotype (%) |
| --- | --- | --- | --- | --- | --- | --- | --- | --- | --- | --- |
| CNC[C@H](O)c1ccc(O)c(O)c1 [EPINEPHRINE] | 84% and 75% | 28% and 19% | 64% and 68% | 2% | 6% and 7% | 1% and 5% | 15% and 25% | 97% | 7% and 11% | 2% and 1% |
| CC(C)(C)c1ccc(S(=O)(=O)Nc2ccc(Cl)cc2C(=O)c2cc[n+]([O-])cc2)cc1 [VERCIRNON] | 89% and 92% | 25% and 18% | 67% and 74% | 1% and 0% | 8% and 2% | 5% and 4% | 10% and 7% | 98% and 99% | 7% | 4% and 2% |

Same assay, conditions: human, 24 h, 1 µM, compound concentration 1 uM

| SMILES | Total Cell Count |
| --- | --- |
| CNC[C@H](O)c1ccc(O)c(O)c1 [EPINEPHRINE] | 278 and 105 |
| CC(C)(C)c1ccc(S(=O)(=O)Nc2ccc(Cl)cc2C(=O)c2cc[n+]([O-])cc2)cc1 [VERCIRNON] | 357 and 183 |

Same assay, conditions: human, 24 h, 10 µM, compound concentration 10 uM

| SMILES | Population Apoptotic (%) | Population Fragmented Nuclei (%) | Population Healthy Nuclei (%) | Population Hoechst High Intensity Objects (%) | Population Membrane Permeable-Phenotype (%) | Population Mitochondria Different-Phenotype (%) | Population Mitotic Cells (%) | Population Normal (%) | Population Pyknosed Nuclei (%) | Population Tubulin-Different-Phenotype (%) |
| --- | --- | --- | --- | --- | --- | --- | --- | --- | --- | --- |
| CNC[C@H](O)c1ccc(O)c(O)c1 [EPINEPHRINE] | 94% and 100% | 39% and 31% | 50% and 45% | 9% and 11% | 11% and 2% | 5% and 0% | 5% and 0% | 90% and 88% | 10% and 22% | 6% and 2% |
| CC(C)(C)c1ccc(S(=O)(=O)Nc2ccc(Cl)cc2C(=O)c2cc[n+]([O-])cc2)cc1 [VERCIRNON] | 76% and 71% | 21% and 22% | 72% | 2% and 1% | – | 1% | 23% and 28% | 97% and 98% | 5% and 4% | – |

Same assay, conditions: human, 24 h, 10 µM, compound concentration 10 uM

| SMILES | Total Cell Count |
| --- | --- |
| CNC[C@H](O)c1ccc(O)c(O)c1 [EPINEPHRINE] | 195 and 96 |
| CC(C)(C)c1ccc(S(=O)(=O)Nc2ccc(Cl)cc2C(=O)c2cc[n+]([O-])cc2)cc1 [VERCIRNON] | 297 and 160 |

Same assay, conditions: human, 48 h, 1 µM, compound concentration 1 uM

| SMILES | Population Apoptotic (%) | Population Fragmented Nuclei (%) | Population Healthy Nuclei (%) | Population Hoechst High Intensity Objects (%) | Population Membrane Permeable-Phenotype (%) | Population Mitochondria Different-Phenotype (%) | Population Mitotic Cells (%) | Population Normal (%) | Population Pyknosed Nuclei (%) | Population Tubulin-Different-Phenotype (%) |
| --- | --- | --- | --- | --- | --- | --- | --- | --- | --- | --- |
| CNC[C@H](O)c1ccc(O)c(O)c1 [EPINEPHRINE] | 87% and 92% | 24% and 18% | 66% and 72% | 0% | 9% and 4% | 5% and 3% | 12% and 7% | 99% | 9% | 4% and 2% |
| CC(C)(C)c1ccc(S(=O)(=O)Nc2ccc(Cl)cc2C(=O)c2cc[n+]([O-])cc2)cc1 [VERCIRNON] | 82% and 84% | 19% and 15% | 73% and 75% | 3% and 4% | 5% and 7% | 3% and 2% | 17% and 15% | 96% and 95% | 6% and 9% | 4% and 2% |

Same assay, conditions: human, 48 h, 1 µM, compound concentration 1 uM

| SMILES | Total Cell Count |
| --- | --- |
| CNC[C@H](O)c1ccc(O)c(O)c1 [EPINEPHRINE] | 333 and 150 |
| CC(C)(C)c1ccc(S(=O)(=O)Nc2ccc(Cl)cc2C(=O)c2cc[n+]([O-])cc2)cc1 [VERCIRNON] | 515 and 296 |

Same assay, conditions: human, 48 h, 10 µM, compound concentration 10 uM

| SMILES | Population Apoptotic (%) | Population Fragmented Nuclei (%) | Population Healthy Nuclei (%) | Population Hoechst High Intensity Objects (%) | Population Membrane Permeable-Phenotype (%) | Population Mitochondria Different-Phenotype (%) | Population Mitotic Cells (%) | Population Normal (%) | Population Pyknosed Nuclei (%) | Population Tubulin-Different-Phenotype (%) |
| --- | --- | --- | --- | --- | --- | --- | --- | --- | --- | --- |
| CNC[C@H](O)c1ccc(O)c(O)c1 [EPINEPHRINE] | 92% and 94% | 41% and 36% | 44% and 40% | 10% and 17% | 15% and 24% | 8% and 13% | 7% and 5% | 89% and 82% | 14% and 23% | 10% and 13% |
| CC(C)(C)c1ccc(S(=O)(=O)Nc2ccc(Cl)cc2C(=O)c2cc[n+]([O-])cc2)cc1 [VERCIRNON] | 79% and 77% | 18% and 26% | 75% and 65% | 1% and 2% | 2% and 8% | 1% and 5% | 20% and 22% | 98% and 97% | 5% and 8% | 1% and 11% |

Same assay, conditions: human, 48 h, 10 µM, compound concentration 10 uM

| SMILES | Total Cell Count |
| --- | --- |
| CNC[C@H](O)c1ccc(O)c(O)c1 [EPINEPHRINE] | 215 and 87 |
| CC(C)(C)c1ccc(S(=O)(=O)Nc2ccc(Cl)cc2C(=O)c2cc[n+]([O-])cc2)cc1 [VERCIRNON] | 414 and 215 |
